Fam108B inh: Fam108B inhibition, counter-screen for RBBP9 inhibitors | 300,000 tested, 0.33% active | recombinant Fam108B, FP-Rh probe fluorescence polarization | inhibition, % at 9.51 µM;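 active = inhibition above the screen mean inhibition plus 3 SD, computed separately per campaign, cut at about 18% in these data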;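 note: inhibitors lower polarization as less probe binds the enzyme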
LYPLA1 counter: LYPLA1 (human) inhibition in PME1 counter-screen | O75608 | recombinant LYPLA1, FP-Rh probe fluorescence polarization | inhibition, % at 5.9 µM | 320,000 tested, 0.16% active;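 active = inhibition above the mean of all tested compounds plus 3 SD, set per campaign, cut at about 14% in these data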;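 note: inhibitors block serine hydrolase probe labeling of LYPLA1 so polarization falls; 0% = enzyme with DMSO and 100% = wells lacking LYPLA1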
LYPLA2 inh: counter-screen for PME1 inhibitors: inhibitors of human LYPLA2; 320,000 tested, 0.38% active; O95372; recombinant LYPLA2, FP-Rh probe fluorescence polarization; inhibition, % at 5.9 µM;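 active = inhibition above the screen-wide mean plus 3 SD, limit set per campaign, cut at about 26% in these data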;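 note: 0% = LYPLA2 with DMSO and 100% = wells lacking LYPLA2 enzyme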
PAD4 inh: inhibitors of human PAD4 | Q9UM07 | recombinant PAD4, RCA probe fluorescence polarization | inhibition, % at 6.36 µM | 330,000 tested, 0.41% active | AID 485272;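 active = percent inhibition above a cutoff equal to the mean of all tested compounds plus 3 SD, cut at about 15% in these data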;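 note: 0% = PAD4 with RCA probe and DMSO and 100% = probe without PAD4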
Target sequence (Q9UM07 whole entry, looked up): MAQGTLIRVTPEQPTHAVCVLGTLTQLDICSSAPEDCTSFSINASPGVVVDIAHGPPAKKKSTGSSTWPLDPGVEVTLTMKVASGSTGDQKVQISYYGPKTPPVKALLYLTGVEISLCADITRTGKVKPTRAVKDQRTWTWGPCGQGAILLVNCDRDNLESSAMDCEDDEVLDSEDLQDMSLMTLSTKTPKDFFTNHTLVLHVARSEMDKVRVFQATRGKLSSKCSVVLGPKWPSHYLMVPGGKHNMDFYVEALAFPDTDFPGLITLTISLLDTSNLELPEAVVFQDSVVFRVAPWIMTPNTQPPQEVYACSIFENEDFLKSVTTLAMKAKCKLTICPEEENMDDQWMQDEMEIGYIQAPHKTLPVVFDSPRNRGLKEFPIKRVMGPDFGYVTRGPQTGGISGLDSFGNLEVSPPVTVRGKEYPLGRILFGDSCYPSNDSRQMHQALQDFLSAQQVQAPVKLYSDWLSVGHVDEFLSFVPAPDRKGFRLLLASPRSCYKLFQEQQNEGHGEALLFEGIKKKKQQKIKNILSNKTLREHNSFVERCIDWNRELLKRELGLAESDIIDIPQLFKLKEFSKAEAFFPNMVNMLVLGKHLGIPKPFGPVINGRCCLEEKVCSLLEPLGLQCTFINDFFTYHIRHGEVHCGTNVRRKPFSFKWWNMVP
RBBP9 inh: inhibitors of human serine hydrolase RBBP9. O75884. recombinant RBBP9, FP-Rh probe fluorescence polarization. inhibition, % at 7.94 µM. 220,000 tested, 0.2% active;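 active = inhibition above the campaign mean of all tested compounds plus 3 SD, cut at about 14% in these data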;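 note: plate controls were DMSO wells with RBBP9 for no effect and wells lacking RBBP9 protein for full effect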
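Controls: DMSO-treated enzyme wells and wells lacking RBBP9 | Material: RBBP9 protein | Technique: Fluorescence polarization | Replication: Single well per compound, no replicates | Buffer or medium: Tris-NaCl-Pluronic buffer, pH 8.0 | Timing: 30 min compound preincubation, 45 min probe labeling, 25 °C | Read-out basis: Percent inhibition from mP, scaled between DMSO and no-protein wells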
PME-1 inh: PME-1 (human) inhibition | recombinant PME-1, FP-Rh probe fluorescence polarization | 320,000 tested, 0.53% active | AID 2130 | Q9Y570 | inhibition, % at 5.9 µM;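 active = inhibition above the campaign mean of all compounds plus 3 SD, cut at about 26% in these data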;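 note: competitive labeling of PME-1 active site by serine hydrolase directed probe; 0% = PME-1 with DMSO and 100% = wells lacking PME-1 enzyme; inhibitors block probe labeling so polarization falls and inhibition rises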
Fam108b inh conf: confirmation of mouse Fam108b serine hydrolase inhibitors; AID 1978; inhibition, % at 9.51 µM; shares compounds with Fam108B inh; 930 tested, 44% active; recombinant Fam108b, FP-Rh probe fluorescence polarization;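 active = inhibition above a limit from the primary screen, the mean over all compounds plus 3 SD, cut at about 19% in these data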;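 note: 0% = median of active Fam108b wells and 100% = catalytically dead S170A mutant; inhibitors free the probe so polarization falls as inhibition rises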
Fam108b ABPP HTS: mouse ABHD17B inhibition; shares compounds with Fam108B inh; recombinant Fam108b, gel-based ABPP, fluorophosphonate probe; AID 588649; 260 tested, 44% active; inhibition, % at 20 µM; in the data active = inhibition above about 40%
An asterisk follows results filed as active; · = not tested or not shown. Hits are enriched below; roughly 1.3% of the tested compounds scored in any of these assays.

SMILES	Fam108B inh	LYPLA1 counter	LYPLA2 inh	PAD4 inh	RBBP9 inh	PME-1 inh	Fam108b inh conf	others
Oc1ccc(/C=N/Nc2ccnc3cc(Cl)ccc23)c(O)c1O	30*	-7	1	2	·	32*	93*
COC(=O)c1cccc(NS(=O)(=O)c2cccs2)c1C	0	2	9	0	-2	6	·
O=C1CC(c2ccccc2)=NN1c1nc(-c2ccccc2)cs1	19*	-14	-16	-12	-1	11	9
COc1cc(NC(=O)CCn2c(=S)oc3ccccc32)cc(OC)c1OC	2	2	0	0	·	3	·
c1ccc(-c2nnc(-c3cccc(-c4nnc(-c5ccccc5)o4)c3)o2)cc1	·	·	·	·	5	·	·
COc1ccc(C(=O)Nc2ccc(O)c3ccccc23)cc1	3	2	5	-8	·	3	·
O=C(O)c1ccc(-n2cccc2/C=C2/NC(=O)N(c3ccccc3)C2=O)cc1	20*	-1	6	4	-5	-15	17
CC1(C)CC(=O)N(c2cccc(C(F)(F)F)c2)C(=O)C1	-11	1	2	-2	·	-2	·
CC1CCN(S(=O)(=O)c2ccc(C(=O)Nc3ccccc3-c3nc4ccccc4[nH]3)cc2)CC1	29*	-27	-32	7	5	-46	71*	Fam108b ABPP HTS=100*
CC(NC(=O)Nc1ccc([N+](=O)[O-])cc1)C(c1cccs1)N1CCCC1 (configuration not stated)	2	-1	3	1	-7	0	·
COc1ccc2cc(CO)c3cc(OC)c(OC)cc3c2c1	·	·	·	-1	·	·	·
CCOC(=O)c1ccc(N2CCN(c3ccc(F)cc3)CC2)c(NC(=O)Nc2cccc(OC)c2)c1	36*	-6	-19	0	-7	17	-7
Cc1nc2c(C(=O)NCc3ccccc3Cl)c[nH]n2c(=O)c1Cl	-1	-2	2	0	-3	13	·
CCSC1=NSC2=NC(=O)/C(=C\c3coc4ccccc4c3=O)C(=N)N12	43*	-11	-12	-20	-6	-2	47*	Fam108b ABPP HTS=0
CCc1ccccc1NCC(=O)Nc1ccc(Cl)c(C(F)(F)F)c1	6	-4	-9	6	-7	14	·
Clc1ccccc1C(c1ccccc1)(c1ccccc1)n1ccnc1	32*	-3	-3	-4	-3	-14	46*	Fam108b ABPP HTS=45*
Nc1nc2ccccc2n1/N=C/c1ccc(Br)cc1	29*	-2	-3	-5	-3	11	35*
Cc1csc(NC(=O)c2sc3nc(-c4cccs4)ccc3c2N)n1	31*	-16	-12	-2	-10	45*	7
Cc1cccc(-c2nc(Nc3ccc(N4CCOCC4)cc3)c3ccccc3n2)c1	20*	-11	-7	5	-2	19	2
CCCc1ccc(C2C3=C(CC(C)(C)CC3=O)NC3=C2C(=O)c2ccccc23)cc1 (configuration not stated)	24*	-20	-12	1	2	4	1
O=C(NNc1c2ccccc2nc2ccccc12)c1ccc(O)cc1O	25*	-11	-11	-4	-1	78*	12
COc1cc2cc(C(=O)N/N=C/c3ccccc3Cl)[nH]c2cc1OC	32*	3	0	-7	·	-3	30*
CCCCn1c(=O)nc2n(-c3ccc(OC)cc3)c3ccccc3cc-2c1=O	42*	0	-8	-1	6	-2	1
CSCCC(NC(=O)c1ccccc1Br)C(=O)N1CCCCCCC1 (configuration not stated)	1	0	3	0	·	2	·
COc1cc(/C=C2\SC(N)=NC2=O)ccc1OCC(=O)Nc1ccc(C)cc1	-12	-20	-10	-4	-11	-18	·
SMILES	Fam108B inh	LYPLA1 counter	LYPLA2 inh	PAD4 inh	RBBP9 inh	PME-1 inh	Fam108b inh conf	others
Cc1c(Br)c(=O)oc2c(Br)c(O)c(O)cc12	25*	5	3	5	1	14	21*
Oc1c(Br)cc(/C=N/n2c(-c3ccccc3)n[nH]c2=S)c(Br)c1O	34*	-8	6	6	·	-8	41*
CN(C)c1ccc(/C=N/N2C(=S)SC(C)(C)C2N(O)C(=O)Nc2ccc([N+](=O)[O-])cc2)cc1 (configuration not stated)	33*	-3	4	-3	-15	5	100*
Cc1ccccc1Nc1cc2ccccc2c(=O)[nH]1	21*	1	6	59*	0	16	19*
O=C1c2ccc(Oc3ccc([N+](=O)[O-])cc3)cc2C(=O)N1CCO	1	0	20	0	·	0	·
O=c1oc(-c2ccccc2F)nc2scc(-c3ccccc3)c12	55*	-3	-4	2	-4	-12	54*	Fam108b ABPP HTS=80*
O=C(Nc1cccc(NC(=O)c2cccc(Cl)c2)c1)c1cccnc1	-3	-3	-6	-2	·	-2	·
O=C(CSc1nnc(CNc2ccccc2)o1)N1CCc2ccccc21	4	-3	0	1	-3	-1	·
Cc1onc(-c2c(Cl)cccc2Cl)c1CO/N=C(\C#N)c1c(Cl)cccc1Cl	-4	0	3	6	-12	-6	·
COc1ccc(-c2cc(C(=O)N3CCCC3)no2)cc1OC	0	3	0	-7	·	-3	·
Cc1cc(CN(C)C(=O)c2cc(COc3ccc(C)c(C)c3)on2)on1	4	1	-1	2	·	0	·
C/C(=N\NC(=O)c1ccccc1)C1C2C=CC(C2)C1(C)C (configuration not stated)	4	2	-3	-2	·	-3	·
COc1ccc(S(=O)(=O)N2CCC(Cc3ccccc3)CC2)cc1NC(C)=O	-1	2	7	-1	·	-4	·
O=C1C2C3C=CC(C3)C2C(=O)N1CNc1ccc(O)cc1 (configuration not stated)	33*	11	24	33*	·	44*	12
CCOC(=O)C1(Cc2ccccc2)CCN(Cc2cccc3nccnc23)CC1	-2	1	3	3	-5	-4	·
CCN(CC)C(=O)Cn1c(=O)n(CCCC(=O)NCc2ccccc2)c(=O)c2sccc21	4	0	1	-1	3	2	·
CCN(CC)C(=O)COc1ccc(-c2nnc(Nc3ccc(OC)c(C(=O)NC)c3)c3ccccc23)cc1	5	5	-2	-4	14	-2	·
O=C(CCl)c1ccc2[nH]c(=O)oc2c1	4	1	-1	1	-6	5	·
Cc1cccc(OCCn2cc(/C=N/NC(=O)c3ccncc3)c3ccccc32)c1	30*	3	7	-2	-7	27*	7
COc1cccc(C2=NOC(C(=O)Nc3cccnc3Cl)C2)c1 (configuration not stated)	-3	4	6	-1	-12	4	·
